One series concerns Acinetobacter baumannii. The series can be described thus: Antibacterial activity against Acinetobacter baumanii ATCC 19606 after 18 to 22 hrs in absence of colistin by broth microdilution method. Format: functional. As to conditions: ATCC 19606 = CIP 70.34 = JCM 6841. The method, boiled down:
(§1)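 Broth microdilution per CLSI guidelines. Gram-negatives grown in TSB. Each strain tested alone and again with colistin at ¼ × MIC to permeabilize the outer membrane. Plates incubated at 37 °C for 18–22 h. MIC read as the lowest concentration showing no visible growth.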

Series [1] has as its system Escherichia coli. Nature of the series: Antibacterial activity against Escherichia coli 1411 harboring delta-acrAB after 18 to 22 hrs in absence of colistin by broth microdilution method. The series is classed as functional.
The next series relates to Enterobacter cloacae. The series can be described thus: Antibacterial activity against Enterobacter cloacae BAA-1154 after 18 to 22 hrs in presence of 1/4 times MIC colistin by broth microdilution method. The series is classed as functional. The gist of the method:
as §1

The next series has as its system Klebsiella pneumoniae. Nature of the series: Antibacterial activity against Klebsiella pneumoniae BAA-1706 after 18 to 22 hrs in presence of 1/4 times MIC colistin by broth microdilution method. The series is classed as functional. The method, boiled down:
as §1

Another series deals with HRT-18 cell line. Nature of the series: Cytotoxicity against human HRT18 cells assessed as reduction in cell viability at 20 ug/ml after 24 hrs by MTS assay. Format: cell-based. As to conditions: hrt-18, 24 h. The method, boiled down:
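HRT-18 cells maintained in RPMI-1640 with 10% fetal horse serum at 37 °C, 5% CO2. Exposed to 5, 10, 20 or 40 μg/mL for 2 or 24 h, then MTS added and absorbance read at 490 nm. Viability expressed relative to untreated cells, n ≥ 3, one-way ANOVA with Dunnett's test.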

A further series has as its system Enterococcus faecium. Nature of the series: Antibacterial activity against vancomycin-resistant Enterococcus faecium ATCC HM-968 after 14 serial passages measured after 18 hrs by broth microdillution method. Format: functional. The method, boiled down: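 Multi-step selection over 14 passages in two weeks. McFarland 0.5 inoculum diluted 1:300 in TSB (E. faecalis) or BHI (E. faecium) to 1 × 10^5 CFU/mL. Each passage reinoculated at ~5 × 10^5 CFU/mL from the sub-inhibitory well of the previous plate. Compounds serially diluted in triplicate, incubated ≥18 h at 37 °C, MIC read visually. Resistance defined as >4-fold MIC rise.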

In series [2] the test system is Escherichia coli. Nature of the series: Antibacterial activity against tolC deficient Escherichia coli assessed as cell lysis at 25 ug/ml after 30 mins in presence of sucrose by FM4-64/DAPI/SYTOX Green staining-based deconvolution microscopic analysis. Format: functional.
The subject of another series is Bacillus subtilis. Nature of the series: Antibacterial activity against Bacillus subtilis assessed as bending of cells at 5 times MIC after 2 hrs in presence of methylsulfonyl methane by phase contrast microscopic analysis. Format: functional. The method, boiled down:
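B. subtilis grown in LB at 37 °C to OD600 ~0.2, then treated at 5 × MIC with MSM for osmotic stabilisation. At 2 h, stained with FM 4-64 (1 μg/mL), DAPI (1 μg/mL) and SYTOX Green (1 μg/mL). Imaged by deconvolution fluorescence and phase contrast microscopy.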

Series [3] relates to Enterococcus faecalis. Nature of the series: Inhibition of UPPP-mediated peptidoglycan biosynthesis in Enterococcus faecalis NR-31975 assessed as accumulation of UDP-N-acetylmuramyl-pentapeptide at 10 times MIC after 30 mins by HPLC-MS analysis. The gist of the method:
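Pellets boiled 30 min. UDP-N-acetylmuramyl-pentapeptide measured by HPLC-TOF MS on a phenyl column, 5–20% acetonitrile/0.1% formic acid gradient, positive ESI.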

Series [4] deals with T1, Farnesyl pyrophosphate synthase (Homo sapiens, UniProt P14324).
T1 sequence (P14324 whole entry): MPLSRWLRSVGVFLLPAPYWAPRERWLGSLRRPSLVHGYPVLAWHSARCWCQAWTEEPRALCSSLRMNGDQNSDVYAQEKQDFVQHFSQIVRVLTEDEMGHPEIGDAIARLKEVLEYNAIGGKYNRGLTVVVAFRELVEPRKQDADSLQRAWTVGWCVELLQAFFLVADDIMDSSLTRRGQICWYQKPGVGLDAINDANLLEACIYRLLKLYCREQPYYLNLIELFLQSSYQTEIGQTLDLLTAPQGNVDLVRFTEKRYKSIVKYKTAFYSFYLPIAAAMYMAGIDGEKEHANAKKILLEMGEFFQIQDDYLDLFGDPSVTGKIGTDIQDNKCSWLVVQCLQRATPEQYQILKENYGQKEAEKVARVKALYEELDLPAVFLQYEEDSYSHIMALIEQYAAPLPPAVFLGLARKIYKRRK
The series can be described thus: Inhibition of human FPPS.

In series [5] the test system is Enterococcus faecalis. Nature of the series: Potentiation of gentamicin-induced antibacterial activity against Enterococcus faecalis ATCC 51299 assessed as gentamicin MIC preincubated for 30 mins followed by gentamicin addition measured after 18 to 21 hrs. Format: functional. The gist of the method:
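Enterococcal suspensions at 5×10^5 CFU/mL preincubated with compound at ½ × MIC for 30 min at room temperature.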

For series [6], the system named is Enterococcus faecalis. The series can be described thus: Synergistic antimicrobial activity against Enterococcus faecalis ATCC 51299 after 20 hrs in presence of linezolid by checkerboard assay. Format: functional. The gist of the method:
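Checkerboard in TSB with a starting inoculum of 1×10^5 CFU/mL. Compound and antibiotic diluted from 2× or 4× MIC along perpendicular axes. Incubated 20 h at 37 °C. ΣFIC calculated: ≤0.5 synergy, >0.5 to <2 additive, 2–4 indifference, >4 antagonism.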

In brackets after ≈: the same amount, converted by molar mass. Activity calls are given as the source filed them.

Take `CCCCc1ccc(-c2nc(C)c(/C(C)=N/NC(=N)N)s2)cc1`: the MIC in the series on Acinetobacter baumannii stood at 8 µg/mL (≈ 24.3 µM); with Escherichia coli [1] it was 4 µg/mL (≈ 12.1 µM); in the series on Enterobacter cloacae, 1 µg/mL; in the series with Klebsiella pneumoniae, 1 µg/mL. Further, the Activity result with HRT-18 cell line is reported as “Non-Toxic”. For the same molecule, the result in the series on Enterococcus faecium, with Escherichia coli [2] and in the series with Bacillus subtilis was Active. Further, the inhibition entry with Enterococcus faecalis [3] was “Active”. Moreover, the “inhibition (INH)” value in series [4] was “Not Active”. In addition, the outcome with Enterococcus faecalis [5] was inactive. In addition, the “fractional inhibitory concentration index (FICI)” value in the series on Enterococcus faecalis [6] worked out at 2.

These data come from ChEMBL document CHEMBL4028805, “Phenylthiazole Antibacterial Agents Targeting Cell Wall Synthesis Exhibit Potent Activity in Vitro and in Vivo against Vancomycin-Resistant Enterococci” (J Med Chem, 2017).
